38 variants from the RNAGym collection of RNA variant scans (doi:10.1126/science.aae0568) can be followed below.

This sample holds only a part of the variants without activity. A value given as a limit tells only on which side of the number the result lay.

The labels stand for the following.
B1: tRNA (parent)
chain: GUUCCGUUGGCGUAAUGGUAACGCGUCUCCCUCCUAAGGAGAAGACUGCGGGUUCGAGUCCCGUACGGAACG

In this data set the parent is B1. The experiment in a line: yeast fitness relative to wild type (ratio to wild type); higher = fitter; tRNA-Arg(CCU), competitive growth, 37 C, YPD. The method, boiled down: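 Start and end populations of a pooled competition were compared by 100-nucleotide paired-end sequencing of gene amplicons. The Saccharomyces cerevisiae strains carried tRNA-Arg(CCU) gene variants at the native genomic locus, synthesised with a 3% per-site mutation rate at 69 sites, and competed in YPD at 37°C for 24 hours in six parallel replicates. Darwinian fitness relative to wild type was based on the change in genotype frequencies. Genotypes required ≥ 100 starting reads, and estimates < 0.5 were set to 0.5.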
As to GGUCCGUUGGCGUAAUGGUAACGCGUCUCCCUACUAAGGAGAAGACUGCGGGUUCGAGUCCCGUACGGAACG [U2G C33A], the yeast fitness turned out to be 0.632.
To GUUCCGGUGGCGUAAUGGUACCGCGUCUCCCUCCUAAGGAGAAGACUGCGAGUUCGAGUCCCGUACGGAACG [U7G A21C G51A] belongs no more than 0.5; to GUUCCGUUGGCGUAAUGGUAACGCGUCUCCCUCCUGAGGAGAAGACUGGGGGUUCGAGUCCCGUACGGAACG [A36G C49G], 0.776.
To GUUCCGUUGGCGUAAUAGUAACGCGUCUCCCUCGUAAGGAGAAGACUGCGGGUUCGAGUCCCGUUCGGAACG [G17A C34G A65U] belongs no more than 0.5; to GUUCCGUUGGCGUAAUGGUAACGAGUCUCCCUCCUAGGGAGAAGACUGCGGGUUCGCGUCCCGUACGGAACG [C24A A37G A57C], no more than 0.5.
As for GUUCCGUUGGCGUAAUGGUAACGCGUCCCCCUCCUAAGGAGAAGACUGCGGGUUCGAAUCCCGUACGGAACG [U28C G58A], the yeast fitness worked out at 0.937.
Under GUUCCGUCGGCGUAGUGGUAACGCGUCUCCCUCCUAACGAGAAGACUGCGGGUUCGAGUCCCGAACGACACG [U8C A15G G38C U64A G68A A69C] stands no more than 0.5; under GUUCCAUUGGCGUAAUGGUAACGCGUCUCCCUCCUAAGGAGAAGACUGCGGGUUCGACUCCCGUACGGAACG [G6A G58C], 1.08.
Under GUUCCGUUGGCGUAAUGGUAACGCGUCUCCCUCCUAAGGAGAACACUACGAGUUCGAGUCCCGUACGGAACG [G44C G48A G51A] stands 0.985; under GUUACGUUGGCGUGAUGGUAACGUGUCUCCCGCCUAAGGAGAGGACUGCGGGUUCGAGUCCCGUACGGAACG [C4A A14G C24U U32G A43G], no more than 0.5; under GUUCCGUUGGCGUAAUGGUAACGCGUCUCCCUCCUAAGGCGAAGACUGCGGGUUCGAGUCCCGUACCGAACG [A40C G67C], 0.907.
Under GUUCCGUUGGCGUAAUGGUAACGCGUCACCCUCCUAAGGAGAAGACUGCGGGUUCGAGUCCCGUACAGAACG [U28A G67A] stands 0.628.
As for GUUCCGUUGGCGUAAUGGUCACGCGUCUCCCUCCUAAAGAGAAGACUGCGGGUUCGAGUCCCGUACGGAACG [A20C G38A], the yeast fitness came out at 0.707.
To GUUCCGUUGGCGUAAUGGUAACGCGUCUCGUCCCUAAGGAGAAGACUGCGGGUUCGAGUCCCGUACGGAACG [C30G C31U U32C] belongs no more than 0.5; to GUUCGGUUGGCGUAAUGGUACCGCGUCUCCCUCCUAAGGAGAAGACUGCGGGUUCGAGUCCCGUACGGAACG [C5G A21C], 0.636.
GUUCUGUUGGCGUAAUGGUAACGCGUCUCCCUCAUGAGGAGAAGACUGCGGGUUCGAGUCCCGUACGGAACG [C5U C34A A36G]: the yeast fitness is no more than 0.5.
Consider GUUCCGUUGGCGUAAGGGUAACGCGUCUCCUUCCUAAGGAGUAGACUGCGGGUUCCAGUCCCGUACGGAACG [U16G C31U A42U G56C], for which the yeast fitness is no more than 0.5.
Under GUUCAGUUGGCGUAAUGGUAACGCGUCUCCCUCCUGAGGAGAAGACUGCGGGUUCGAGUCCCGUACGGAACG [C5A A36G] stands 0.886; under GUUCCGUUGGCGUCAUGGUACCGCGUCUCCCUCCUAAGAAGAAGACUGGGGGUUCGAGUCCCGUACGGAACG [A14C A21C G39A C49G], no more than 0.5; under GUUCCGUUGGCGUAAUGGUAACGCGUCUCCCUCCUAAGGAAAAGACCGCGGGUUCGAGUCCUGUACGGAACG [G41A U47C C62U], no more than 0.5.
To GUUCCGUUGGCGUAACGGUAACGCGUCUCCCUUCUCAGGAGAAGACUGGGGGUUCGAGUCCCGUACGGAACG [U16C C33U A36C C49G] belongs no more than 0.5; to GUUCAGUUGGCGUAAUGGUAACGCGUCACCCUCCUAAGGUGAAGACUGCGGGUUCGAGUCGCGUACGGAACG [C5A U28A A40U C61G], no more than 0.5; to GUUCGGUUGGCGUAAUGGUAACGCGUCUCCCUCCUAAGGAGAAGACUGCAGGUUCGAGUCCCGUACGGCACG [C5G G50A A69C], 0.571.
To GUUCCGUUGGCGUAAUGGUAACGCGUCUUCCUCCUAAGGUGAAGACUGCGGGUUCGAGUCCCGUACGGAACG [C29U A40U] belongs 0.836; to GUUCAGUUGGCGUAAUCGUAACGCGUCUCCCUCCUAAGGAGAAGACUGCGGGUUCGUGUCCCGUACGGAACG [C5A G17C A57U], no more than 0.5; to GUUCCGUUGGCGUAAUGGUAACGCGUCUCCCUCCUAAGGAGAAGACUGCGGGUUCGAGUCCCAGACGGAACG [G63A U64G], 0.8.
For GUUCCAUUGGCGUAAUGGUGACGUGUCUCCCUCCUAAGGGGAGGACUGCGGGUUCGAGUCCCGUACGGAACG [G6A A20G C24U A40G A43G], the yeast fitness was no more than 0.5.
Under GUUCCGUUGGCGUAAUGGUAACGCGUCUCCAUCCUAAGGAGAAGACUGCGGGUUCGUGUCCCGUACGGUACG [C31A A57U A69U] stands no more than 0.5; under GUUCCGUUGGCGUAAUGGUAACGCGUCUGCCUCCUUAGGAGAGGACUGCGGGUUCGAGUCCCGUACGGAACG [C29G A36U A43G], no more than 0.5.
As for GUUCCGUUGGAGUAAUGGUAACGCGUCUCCCUCCUAAGGAGAAGACUGCGCGUUCGAGUCCCGUACGGAACG [C11A G51C], the yeast fitness stood at 0.585.
To GUACCGUUGGCGUAAUGGUAACGCGUCUCCCUCCUAAGGACAAGACUGCGGGUUCGAGUCCCGUACGGAACG [U3A G41C] belongs 0.694; to GUUCCGUUAGCGUAAUGGUAAAGCGUCUCCCUCCUAAGGAGAAGACUGCGGGAUCGGGUACCGUACGGAACG [G9A C22A U53A A57G C60A], no more than 0.5; to GUUCCGUUGGCGUAAUGGUAACGCGUCUCCCCCCUAAGGAGAAGACUGCGGGUGCGAGUCCUGUACGGAACG [U32C U54G C62U], 0.565.
Under GUUCCGUUGGCGUAAUGGUAACGCGUCUCCCUCCUAAGGAGAAGACUGCGGGUUAGAGUCCGGUACGGCACG [C55A C62G A69C] stands no more than 0.5; under GUUCCGUUGGCGUAAUGGUAACGCGGCUCCCUCCUAAGGAGAAGACUGCGGGUUCGAGUCCCGUACGGACCG [U26G A70C], 0.924; under GUUCCGUUGGCGUAAUGGUGACGCGUCUCCCUCCUAAGGAGAAGACUGGGGGUUCGAGACCCGUACGGAACG [A20G C49G U59A], 0.556.
To GGUCCGUUGGCGUAAUGGUAACGCGUCUGCCUCCUAAGGAGAAGACUGCCGGUUCGUGUCCCGUACGGAACG [U2G C29G G50C A57U] belongs no more than 0.5.
For GUUCCGUUGGCGUAAUGGUAACGCGUCUCCCUCCUGAGGAGAAGACUGCGGAUUCGAGUCCCGUACGGAACG [A36G G52A], the yeast fitness came out at 0.744.
